Results taken from publication PMC11387586 (Pharmacology Research & Perspectives, 2024).
Several values for one entry are separate records, joined by “and”; a condition that tells them apart may be missing. Equal entries are not always repeated.

How the values were obtained:
[1] = cited from earlier work
[2] = Mass balance: radioactive dose recovered in urine and feces; assay type: in vivo, human; details: for Cumulative percent of radioactive dose recovered: urine
Procedure, shortened: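 8 healthy men each got one [14C]-labelled 20 mg oral capsule (about 100 μCi) with 240 mL water after a fast of at least 10 h. Urine was collected at 0–4, 4–8, 8–12 and 12–24 h, then every 24 h; feces every 24 h, homogenised in about 20:80 acetonitrile:water. Urine was counted directly by LSC; fecal homogenate was combusted first. Samples ran in duplicate. Collection continued until discharge criteria were met.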

[3] = Metabolite profiling of plasma; assay type: in vivo, human; details: pooled samples 2 to 264 h
Procedure, shortened: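 Plasma taken at 2, 4, 12, 24, 72, 120, 168 and 264 h was pooled across participants by time point, in proportion to weight (1.2–2.5 g each), then counted by LSC. LC-HRMS profiling used fraction radioactivity counts. For chiral M1a/M1b separation, a 2–264 h pool ran on a cellulose column with reverse-phase gradient, 0.6 mL/min, over 15 min. Exposure = component AUC0-t / total radioactivity AUC0-t × 100.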

[4] = oral dose, cited from earlier work
[5] = Plasma pharmacokinetics of aficamten, M1a and M1b; assay type: in vivo, human
Procedure, shortened: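 About 3 mL K2EDTA blood was drawn predose and at 0.25–48 h, then every 24 h. Plasma was spun at about 2000G for 10 min at 4°C and stored at −20°C. Validated LC-MS/MS: parent on C18 with 10 mM ammonium acetate/acetonitrile gradient; M1a/M1b on a chiral column with 30:70 acetonitrile:10 mM ammonium acetate. Non-compartmental analysis gave Cmax, tmax, t1/2, AUCs, CL/F and Vz/F.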

[6] = Urinary excretion of aficamten, M1a and M1b; assay type: in vivo; details: human, urine, oral, 20 mg, renal clearance (CLR), geometric mean
Procedure, shortened: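 Urine was collected predose, at 0–4, 4–8, 8–12 and 12–24 h, then every 24 h until discharge. Isopropyl alcohol equal to 20% of void mass was added, pools were kept at 4°C, and aliquots were frozen at −20°C. Urinary excretion of parent and M1a/M1b (fe0-tlast) and renal clearance came from non-compartmental analysis, given as geometric means.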

Safety assessments = assay type: in vivo, human; details: single oral 20 mg
Procedure, shortened: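 After one [14C] 20 mg oral dose, eight healthy men were monitored for vital signs, 12-lead ECG, clinical chemistry, haematology, urinalysis and adverse events at several time points. They stayed confined until at least Day 19 or until discharge criteria were met. A follow-up phone call came 7–9 days after discharge.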

[7] = Metabolite profiling of feces; assay type: in vivo, human; details: pooled feces
Procedure, shortened: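 Feces from single oral 20 mg (about 100 μCi) [14C] dosing was homogenised in about 20:80 acetonitrile:water. Metabolites were profiled by LC-HRMS with radioactivity counted in collected fractions. Identification cut-off was 1% of dose; quantitation limit was 1% of run and 10 cpm peak height. % of dose = (% radioactivity in peak/100) × % of dose in sample.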

[8] = test system: naive rat intestinal contents; details: anaerobic conditions; cited from earlier work
[9] = Metabolite profiling of urine; assay type: in vivo, human; details: pooled urine
Procedure, shortened: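 Urine was pooled per participant into 0–336, 0–384 and 0–432 h pools (0.03–0.08% of each sample weight) and counted by LSC. Radiochromatograms came from LC-HRMS fractions. Chiral separation of M1a and M1b used a […] pool. Identification cut-off was 1% of dose; quantitation limit was 1% of run and 10 cpm peak height. % of dose = (% radioactivity in peak/100) × % of dose in sample.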

[10] = cited from earlier work; remark: listed apart in the source
[11] = Total radioactivity in plasma and whole blood; assay type: in vivo, human; details: for Total radioactivity t1/2 / Total radioactivity tmax: median (range)
Procedure, shortened: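 About 4 mL K2EDTA blood was drawn at the PK time points. […] Counting ran at least 5 min with quench correction, in duplicate where possible. LLOQ was 9.57 ng equivalents/g for blood and 6.86 for plasma. Non-compartmental analysis; tmax and t1/2 given as median (range), others as geometric mean.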

[12] = whole blood, geometric mean (CV%)

## CCc1nc(-c2ccc3c(c2)CC[C@H]3NC(=O)c2cnn(C)c2)no1 [Aficamten]
[1]
  effect of food on absorption: did not affect the extent of aficamten absorption
[1]; multiple doses
  time to steady state concentrations: ≤ 2 weeks
[2]; based on recovery data
  fraction of dose absorbed: at least 0.95
[2]; urine and feces combined, by 336 h postdose
  mean recovery of radiolabeled material: 85.0%
[2]; urine and feces combined, end of sampling period (600 h)
  overall mean recovery of radioactivity in urine and feces: 89.7%
[2]; 0–96 h, individual subject
  Cumulative percent of radioactive dose recovered: 24.1% and 8.99% and 16.2% and 13.5% and 11.2% and 17.7% and 18.3% and 14.0%
[2]; 0–96 h, mean
  Cumulative percent of radioactive dose recovered: 15.5%
[2]; 0–120 h, individual subject
  Cumulative percent of radioactive dose recovered: 27.4% and 11.2% and 18.0% and 15.7% and 13.7% and 20.5% and 21.1% and 16.4%
[2]; 0–120 h, mean
  Cumulative percent of radioactive dose recovered: 18.0%
[2]; 0–144 h, individual subject
  Cumulative percent of radioactive dose recovered: 31.3% and 13.3% and 20.8% and 17.1% and 15.7% and 22.2% and 23.6% and 18.7%
[2]; 0–144 h, mean
  Cumulative percent of radioactive dose recovered: 20.3%
[2]; 0–168 h, individual subject
  Cumulative percent of radioactive dose recovered: 34.3% and 14.7% and 22.3% and 18.2% and 17.5% and 24.1% and 25.7% and 20.7%
[2]; 0–168 h, mean
  Cumulative percent of radioactive dose recovered: 22.2%
[2]; 0–192 h, individual subject
  Cumulative percent of radioactive dose recovered: 36.9% and 16.1% and 23.8% and 19.2% and 18.6% and 25.5% and 27.2% and 22.3%
[2]; 0–192 h, mean
  Cumulative percent of radioactive dose recovered: 23.7%
[2]; 0–216 h, individual subject
  Cumulative percent of radioactive dose recovered: 38.9% and 17.6% and 25.3% and 20.3% and 19.9% and 26.6% and 28.6% and 23.8%
[2]; 0–216 h, mean
  Cumulative percent of radioactive dose recovered: 25.1%
[2]; 0–240 h, individual subject
  Cumulative percent of radioactive dose recovered: 40.8% and 18.6% and 27.2% and 21.3% and 20.8% and 27.7% and 29.6% and 25.2%
[2]; 0–240 h, mean
  Cumulative percent of radioactive dose recovered: 26.4%
[2]; 0–264 h, individual subject
  Cumulative percent of radioactive dose recovered: 42.5% and 19.7% and 28.6% and 21.9% and 21.6% and 28.5% and 30.6% and 26.2%
[2]; 0–264 h, mean
  Cumulative percent of radioactive dose recovered: 27.5%
[2]; 0–288 h, individual subject
  Cumulative percent of radioactive dose recovered: 43.8% and 20.5% and 29.9% and 22.5% and 22.0% and 29.3% and 31.2% and 27.1%
[2]; 0–288 h, mean
  Cumulative percent of radioactive dose recovered: 28.3%
[2]; 0–312 h, individual subject
  Cumulative percent of radioactive dose recovered: 44.8% and 20.9% and 30.6% and 22.9% and 22.4% and 30.0% and 31.8% and 27.8%
[2]; 0–312 h, mean
  Cumulative percent of radioactive dose recovered: 28.9%
[2]; 0–336 h, individual subject
  Cumulative percent of radioactive dose recovered: 45.7% and 21.8% and 31.4% and 23.2% and 22.7%
[2]; 0–336 h, mean
  Cumulative percent of radioactive dose recovered: 29.5%
[3]
  AUC0‐t % of total radioactivity AUC0‐t: 19.8%
[3]; listed as aficamten
  AUC0‐t % of total radioactivity AUC0‐t: approximately 19.8%
[4]; bile duct cannulated rats
  percent of the [^14C]aficamten radioactive dose in bile: trace level
[4]; intact rats
  percent of the [^14C]aficamten radioactive dose in feces: lack of detection
[4]; rat
  radioactive dose excreted by the hepatobiliary route: approximately 90%
  radioactive dose excreted in urine: approximately 8%
[5]; human, po, 20 mg
  Tmax: 2 h
  Vd/F: 690 L
[5]; human, po, 20 mg, AUC0‐inf, single oral 20 mg, geometric mean (CV%)
  AUC: 4440 ng·h/mL
[5]; human, po, 20 mg, AUC0‐tlast, single oral 20 mg, geometric mean (CV%)
  AUC: 4120 ng·h/mL
[5]; human, po, 20 mg, Cmax, single oral 20 mg, geometric mean (CV%)
  Cmax: 61.8 ng/mL
[5]; human, po, 20 mg, t1/2, plasma, single oral 20 mg, median (range)
  half-life: 99.6 h
[5]; single oral 20 mg, geometric mean (CV%)
  CL/F: 4.50 (32.1) L/h
[5]; single oral 20 mg, geometric mean (CV%), listed as aficamten
  CL/F: 4.50 L/h
[6]
  CL renal: 0.0438 mL/min
Safety assessments; 8 healthy male participants
  tolerability: well tolerated
Safety assessments; 8 participants
  changes in vital signs, ECG measurements, laboratory values: no clinically significant changes in vital signs, ECG measurements, or laboratory values
  deaths, serious AEs, AEs leading to discontinuation: no deaths, and serious AEs or any AEs leading to discontinuation
  participants with an AE (diarrhea, mild, not considered related to treatment): 12.5%
[7]
  Percent of radioactive dose in feces: 5.07%
[7]; listed as aficamten
  Percent of radioactive dose in feces: approximately 5.07%
[8]
  fate on incubation with rat intestinal contents: completely cleared
[9]
  Percent of radioactive dose in urine: No unchanged aficamten was recovered
[10]
  PK parameters in moderate hepatic impairment versus normal hepatic function: generally comparable
[11]; geometric mean
  ratio of plasma analyte to plasma total radioactivity, AUC0‐inf: 0.290
  ratio of total radioactivity in whole blood: plasma based on AUC0‐inf: 0.566
[11]; plasma, geometric mean (CV%)
  Total radioactivity Cmax: 111 (43.2) ng/mL
[11]; plasma
  Total radioactivity t1/2: 98.2 (80.1–230) h
  Total radioactivity tmax: 3.50 (1.00–6.00) h
[11]; [12]
  Total radioactivity AUC0‐inf: 8660 (23.7) h.ng/mL
  Total radioactivity AUC0‐tlast: 5710 (38.5) h.ng/mL
  Total radioactivity Cmax: 66.7 (44.9) ng/mL
[11]; whole blood
  Total radioactivity t1/2: 100 (86.2–171) h
  Total radioactivity tmax: 4.50 (1.00–16.0) h
